Experimental data: ChEMBL document CHEMBL1146654, “3-(7-Azaindolyl)-4-arylmaleimides as potent, selective inhibitors of glycogen synthase kinase-3” (Bioorg Med Chem Lett, 2004)

Key:
[1] = molecular target: T1, Protein kinase C gamma type (Homo sapiens, UniProt P05129); experiment: Inhibition of protein kinase C-gamma
[2] = molecular target: T2, Protein kinase C beta type (Homo sapiens, UniProt P05771); experiment: Inhibitory concentration against human protein kinase C-betaII using histone as substrate
Target sequence in this assay (P05771 whole entry): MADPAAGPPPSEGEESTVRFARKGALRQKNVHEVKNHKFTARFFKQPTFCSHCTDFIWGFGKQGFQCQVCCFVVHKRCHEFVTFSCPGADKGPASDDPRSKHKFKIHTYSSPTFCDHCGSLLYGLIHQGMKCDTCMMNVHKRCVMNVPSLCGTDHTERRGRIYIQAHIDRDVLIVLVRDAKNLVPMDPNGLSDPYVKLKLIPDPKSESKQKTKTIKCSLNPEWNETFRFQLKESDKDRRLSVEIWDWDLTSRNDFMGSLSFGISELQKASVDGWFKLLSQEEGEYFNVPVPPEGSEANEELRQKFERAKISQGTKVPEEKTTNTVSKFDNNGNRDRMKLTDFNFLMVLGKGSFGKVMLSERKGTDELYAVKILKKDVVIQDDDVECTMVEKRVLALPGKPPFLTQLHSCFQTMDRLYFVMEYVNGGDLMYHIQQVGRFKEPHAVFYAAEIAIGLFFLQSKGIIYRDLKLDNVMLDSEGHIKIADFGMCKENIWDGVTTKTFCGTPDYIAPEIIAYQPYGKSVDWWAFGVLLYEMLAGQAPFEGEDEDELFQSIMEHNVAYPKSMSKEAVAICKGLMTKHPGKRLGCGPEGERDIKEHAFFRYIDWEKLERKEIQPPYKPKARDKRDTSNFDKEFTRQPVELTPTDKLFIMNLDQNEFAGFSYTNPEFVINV

[3] = molecular target: T3, Protein kinase C alpha type (Homo sapiens, UniProt P17252); experiment: Inhibitory concentration against protein kinase C-alpha using histone as substrate
[4] = molecular target: T1, Protein kinase C gamma type; experiment: Inhibitory activity of 10 uM compound against protein kinase C-gamma using histone as substrate
[5] = molecular target: T3, Protein kinase C alpha type; experiment: Inhibitory activity of 10 uM compound against protein kinase C-alpha using histone as substrate
[6] = molecular target: Glycogen synthase kinase-3 beta (Homo sapiens, UniProt P49841); experiment: Effective concentration of compound against glycogen synthase kinase-3 in HEK293 cells; type: functional, cell-based
In short: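 HEK293 cells exposed to compound; glycogen synthase activity then measured in cell extracts as ¹⁴C-UDP glucose incorporation into glycogen. EC₅₀ averaged from triplicate determinations.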

[7] = molecular target: T2, Protein kinase C beta type; experiment: Inhibition of protein kinase C-betaII at 10 uM
Target sequence in this assay (P05771 2-671 limits assumed): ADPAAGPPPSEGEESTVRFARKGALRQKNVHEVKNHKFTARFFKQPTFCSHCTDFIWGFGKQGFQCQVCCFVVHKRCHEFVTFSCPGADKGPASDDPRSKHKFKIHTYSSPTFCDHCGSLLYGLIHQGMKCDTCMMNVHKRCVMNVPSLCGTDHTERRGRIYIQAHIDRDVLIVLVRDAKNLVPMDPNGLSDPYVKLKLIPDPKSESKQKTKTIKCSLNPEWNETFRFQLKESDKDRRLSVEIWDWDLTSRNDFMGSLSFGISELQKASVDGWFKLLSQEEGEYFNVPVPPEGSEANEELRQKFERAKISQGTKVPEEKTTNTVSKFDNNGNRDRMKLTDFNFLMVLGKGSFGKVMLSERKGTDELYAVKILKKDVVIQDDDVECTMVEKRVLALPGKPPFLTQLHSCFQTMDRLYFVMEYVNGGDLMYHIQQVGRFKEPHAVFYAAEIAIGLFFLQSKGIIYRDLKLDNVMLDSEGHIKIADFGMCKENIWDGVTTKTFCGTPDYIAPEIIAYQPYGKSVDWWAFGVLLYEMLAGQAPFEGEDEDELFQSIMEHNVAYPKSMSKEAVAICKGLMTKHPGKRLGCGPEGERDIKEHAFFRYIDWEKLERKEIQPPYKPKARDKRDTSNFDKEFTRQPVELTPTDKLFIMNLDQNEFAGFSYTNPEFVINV

Sequence of Glycogen synthase kinase-3 beta (P49841 whole entry): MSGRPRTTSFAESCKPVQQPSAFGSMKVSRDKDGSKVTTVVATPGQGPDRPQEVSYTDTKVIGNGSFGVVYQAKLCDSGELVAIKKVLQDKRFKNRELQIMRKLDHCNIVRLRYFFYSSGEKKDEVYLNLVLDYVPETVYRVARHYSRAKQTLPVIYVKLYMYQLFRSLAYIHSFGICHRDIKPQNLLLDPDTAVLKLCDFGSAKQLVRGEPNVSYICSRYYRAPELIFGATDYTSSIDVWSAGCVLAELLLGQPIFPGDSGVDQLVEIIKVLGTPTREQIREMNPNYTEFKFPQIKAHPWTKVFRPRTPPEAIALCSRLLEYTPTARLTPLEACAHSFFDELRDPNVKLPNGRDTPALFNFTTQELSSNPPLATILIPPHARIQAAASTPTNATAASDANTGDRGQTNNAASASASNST

SMILES | IC50 [1] | IC50 [2] | IC50 [3] | inhibition [4] | inhibition [5] | EC50 [6] | inhibition [7]
CN(C)CCCn1cc(C2=C(c3cccc4ccccc34)C(=O)NC2=O)c2cccnc21 | 2.8 µM | 0.24 µM | 1.4 µM | – | – | – | –
O=C1NC(=O)C(c2cn(CCCO)c3ncccc23)=C1c1cccc2ccccc12 | – | 0.27 µM | 3.6 µM | 50% | – | – | –
O=C1NC(=O)C(c2cn(CCCO)c3ncccc23)=C1c1ccccc1C(F)(F)F | – | 1.85 µM | – | 50% | 50% | – | –
[Cl-].[Li+] [CHLOROLITHIUM] | – | – | – | – | – | > 3000 µM | –
COc1ccccc1C1=C(c2cn(CCCNS(N)(=O)=O)c3ncccc23)C(=O)NC1=O | 6 µM | 0.89 µM | – | – | < 50% | – | –
O=C1NC(=O)C(c2cn(CCCO)c3ncccc23)=C1c1ccccc1Cl | 5.5 µM | 0.73 µM | 4.4 µM | – | – | – | –
COc1ccccc1C1=C(c2cn(CCCO)c3ncccc23)C(=O)NC1=O | – | 1.44 µM | – | < 50% | 50% | – | –
O=C1NC(=O)C(c2cn(CCCO)c3ncccc23)=C1c1ccc(F)cc1Cl | – | 2.38 µM | 4.5 µM | < 50% | – | – | –
CCn1cc(C2=C(c3cn(CCCO)c4ncccc34)C(=O)NC2=O)c2cccnc21 | – | 1.07 µM | – | < 50% | < 50% | – | –
COc1ccccc1C1=C(c2cn(CCCNS(C)(=O)=O)c3ncccc23)C(=O)NC1=O | 8.6 µM | 1.88 µM | 4.7 µM | – | – | – | –
COc1ccccc1C1=C(c2cn(CCCN)c3ncccc23)C(=O)NC1=O | – | 1.1 µM | – | < 50% | 50% | – | –
COc1ccccc1C1=C(c2cn(CCCNC=O)c3ncccc23)C(=O)NC1=O | 8.7 µM | 2.73 µM | – | – | < 50% | – | –
O=C1NC(=O)C(c2cn(CCCO)c3ncccc23)=C1c1ccccn1 | – | – | – | < 50% | < 50% | – | < 50%
CN(C)CCCn1cc(C2=C(c3ccccc3Cl)C(=O)NC2=O)c2cccnc21 | 3.6 µM | 1.16 µM | 4 µM | – | – | – | –
O=C1NC(=O)C(c2cn(CCCO)c3ncccc23)=C1c1cccs1 | – | – | – | < 50% | < 50% | – | < 50%
